# Source: PubChem (several laboratories)
# Rows were chosen to be rich in hits. Some 5% of all compounds tested hit in one or more screens of this group.
# Mdm2-MdmX inh: inhibitors of human Mdm2/MdmX interaction; O15151+Q00987; SaOS-2 split-luciferase Mdm2/MdmX complementation, luminescence; inhibition, % at 8 µM; actives 3% (n = 330,000);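 active = inhibition of at least 50% at 8 µM in the primary screen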
# Target sequence (O15151 whole entry, looked up): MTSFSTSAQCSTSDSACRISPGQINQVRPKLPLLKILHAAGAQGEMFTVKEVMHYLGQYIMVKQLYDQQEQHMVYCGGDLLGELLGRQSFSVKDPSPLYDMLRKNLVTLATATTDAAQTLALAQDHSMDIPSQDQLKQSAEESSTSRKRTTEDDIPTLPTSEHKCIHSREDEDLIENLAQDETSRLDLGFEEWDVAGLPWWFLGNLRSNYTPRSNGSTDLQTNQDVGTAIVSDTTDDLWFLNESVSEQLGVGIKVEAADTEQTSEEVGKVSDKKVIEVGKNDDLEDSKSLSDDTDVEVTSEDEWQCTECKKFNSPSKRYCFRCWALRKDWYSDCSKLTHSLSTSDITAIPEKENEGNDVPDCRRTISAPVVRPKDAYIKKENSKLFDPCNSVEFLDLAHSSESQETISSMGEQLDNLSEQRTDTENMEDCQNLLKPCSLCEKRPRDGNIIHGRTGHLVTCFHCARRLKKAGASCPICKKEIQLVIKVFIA
# Target sequence (Q00987 whole entry, looked up): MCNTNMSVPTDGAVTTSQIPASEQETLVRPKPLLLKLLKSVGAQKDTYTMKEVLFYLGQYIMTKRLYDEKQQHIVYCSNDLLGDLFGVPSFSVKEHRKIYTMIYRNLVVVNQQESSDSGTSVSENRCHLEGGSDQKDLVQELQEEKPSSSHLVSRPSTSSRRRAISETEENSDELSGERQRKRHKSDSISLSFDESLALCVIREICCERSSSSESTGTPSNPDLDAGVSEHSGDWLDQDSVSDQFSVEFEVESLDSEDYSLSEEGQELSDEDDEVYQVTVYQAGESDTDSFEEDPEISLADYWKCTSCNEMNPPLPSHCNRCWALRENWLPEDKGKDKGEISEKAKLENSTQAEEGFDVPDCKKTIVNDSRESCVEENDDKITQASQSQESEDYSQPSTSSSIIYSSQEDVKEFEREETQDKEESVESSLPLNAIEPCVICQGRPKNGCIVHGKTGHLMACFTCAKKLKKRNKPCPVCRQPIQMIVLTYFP
# T cruzi repl: T. cruzi replication inhibition. actives 1.4% (n = 300,000). inhibition, % (concentration not given with the values). AID 1885. T. cruzi beta-gal in NIH3T3, luminescence, 90 h;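 active = mean inhibition across valid replicates above about 55%, limit read from the data; inconclusive = mean below that limit but half or more replicates reach it; inactive = mean below it, under half of replicates reach it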;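 also: signal also drops with host cell toxicity which is not excluded here; 0% = plate median of DMSO wells and 100% = zero luminescence signal; higher percent means less beta-gal luminescence so fewer parasites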
#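 Material: NIH/3T3 host cells with β-galactosidase reporter T. cruzi; Input: 5,000 host fibroblasts per well; Medium: DMEM, 2% fetal bovine serum; Compound: 50 nL DMSO compound solution per well; Schedule: 3 h host attachment, then at least 90 h co-culture; Detection: luminescent β-galactosidase signal after 60 min lysis.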
# UPR CHOP act: apoptotic UPR (CHOP) activation | CHO-CHOP luciferase reporter, luminescence; percent of tunicamycin response over DMSO baseline | activation, % at 10 µM | actives 0.34% (n = 330,000);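 active = at 10 µM dose, activation of 40% or more, normalized to positive control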;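 also: 100% = tunicamycin at 10 µg/mL and 0% = DMSO alone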
#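 Dosing – one dose, 10 µM in 0.5% DMSO · System – CHO-CHOP cells, stable luciferase reporter of PERK-eIF2a-CHOP signalling · Input – 500 cells/well · Control set – tunicamycin 10 µg/mL final as positive, DMSO-only wells as negative · Timing – 6 h compound treatment, 37 °C · Measure – % activation vs tunicamycin · Technique – luminescence read with Steady-Glo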
# UPR XBP1 act: adaptive UPR (XBP1) activation; CHO-XBP1 luciferase reporter, IRE1-XBP1 UPR activation, luminescence; percent of tunicamycin response, DMSO as zero; activation, % at 20 µM; actives 0.33% (n = 330,000);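 active = versus positive control, 20 µM dose yields 30% or more activation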;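 also: 100% = tunicamycin at 10 µg/mL and 0% = DMSO only wells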
#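 Signal: luciferase luminescence; Assay system: CHO-XBP1 luciferase reporter cells; Amount: one thousand reporter cells per well; Dosing: 20 µM single concentration, DMSO 1%; Benchmarks: high control tunicamycin 10 µg/mL final, low control DMSO vehicle only; Schedule: 6 h compound exposure at 37 °C, 5% CO2; Evaluation: percent activation relative to tunicamycin reference.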
# CSC inhib: cancer stem cell inhibition; inhibition, % at 7.5 µM; cancer stem cell-like cells viability, luminescence; actives 1.1% (n = 300,000); in the data active = inhibition above about 75%; inconclusive = no clear call, values can overlap the other calls; tested in HMLE shEcad cells
# Beta apoptosis: beta cell apoptosis inhibition. INS-1E cytokine-induced death, ATP luminescence, 48 h; percent of positive-control rescue, neutral wells zero. protection from apoptosis, % (no concentration beside the values). actives 0.8% (n = 300,000);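 active = Every replicate reaches about 75%, or at least half do and their mean reaches it too, limit read from the data; inconclusive = At least half of replicates reach the limit but their mean does not; inactive = Under half of replicates reach the limit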;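 also: 0% = cytokine-treated negative control wells and 100% = positive control rescue; higher means more ATP so stronger rescue from cytokine killing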
# Mdm2-MdmX conf: human Mdm2/MdmX binding inhibition, confirmed. shares compounds with Mdm2-MdmX inh. luminescent assay. inhibition, % at 8 µM. actives 55% (n = 10,000); in the data active = inhibition above about 40%
# Full FLuc ctr: counter-screen for Mdm2/MdmX inhibitors: full-length luciferase; shares compounds with Mdm2-MdmX inh; SaOS-2 full-length luciferase counterscreen, luminescence; inhibition, % at 8 µM; actives 77% (n = 6,200);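 active = mean inhibition at 8 µM reaching about 37%, which flags the compound as non-specific, limit read from the data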;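 also: p53-null SaOS-2 cells with luciferase driven by a doxycycline-inducible promoter; compound on cells about two nights before reading with doxycycline added after day one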
# Active calls of the source: *; ? = inconclusive; . = not tested or not shown.
SMILES,Mdm2-MdmX inh,T cruzi repl,UPR CHOP act,UPR XBP1 act,CSC inhib,Beta apoptosis,Mdm2-MdmX conf,Full FLuc ctr
CCOC(=O)c1cc2c(N)c(C(=O)c3cc(C#N)c(SC)nc3C)sc2nc1C,50*,36,7,8,18,16,25,.
Cc1cc(Cl)ccc1NC(=O)COC(=O)CCNS(=O)(=O)c1ccccc1,-42,.,1,2,-3,-2,.,.
Cc1ccc(C)c(CN2CCC(CNC(=O)Nc3cccc(Cl)c3C)CC2)c1,41,42,-1,2,-4,7,.,.
CCn1c(N2CCN(S(=O)(=O)CC)CC2)nc2ccccc21,24,-9,-1,-2,-9,4,.,.
O=C(Nc1ccc(Cl)c(Cl)c1)C1C2C=CC3(O2)C1C(=O)N(CCN1CCCCC1)C3C(=O)NC1CCCCC1 (stereo not drawn),41,9,3,2,3,-5,.,.
Cc1ccc(NC(=O)CCn2c(=O)c3cccn3c3ccccc32)c(C)c1,-5,8,0,-1,-14,1,.,.
Cn1c(=O)c(C(=O)Nc2ccccn2)c(O)c2ccccc21,67*,-13,4,-2,15,22,60*,29
O=C(c1cc(COc2ccc(F)cc2F)on1)N1CCSCC1,-72,-9,6,3,-2,-12,.,.
CCC(C(=O)O/N=C(\N)c1ccc(C)cc1)c1ccccc1 (stereo not drawn),51*,0,0,4,.,-5,18,.
COC(=O)c1c(-c2ccc(C)cc2)csc1NC(=O)Cc1ccc(OC)c(OC)c1,.,-11,.,.,.,.,.,.
COc1cc([C@@H]2c3cc4c(cc3[C@H](O)[C@H]3COC(=O)[C@H]23)OCO4)cc(OC)c1OC,75*,13,0,6,59,.,54*,126*
COc1cc(NC(=O)c2cccc3c2C(=O)N(Cc2cccnc2)C3)cc(OC)c1OC,52*,-2,-2,0,23,-6,48*,95*
O=P(CCCCCCCCCP(=O)(c1ccccc1)c1ccccc1)(c1ccccc1)c1ccccc1,66*,61*,10,2,38,.,30,.
Cc1cc(C)cc(OCC(=O)Nc2cnn(CCCC(=O)O)c2)c1,15,-17,0,-1,-15,-6,.,.
COc1cc(OC)cc(C(=O)NC(=S)NNC(=O)c2cnccn2)c1,60*,36,0,4,106*,85*,34,.
O=C(CN1C(=O)c2ccccc2S1(=O)=O)Nc1ccc(S(=O)(=O)Nc2ncccn2)cc1,-5,3,-2,-2,.,.,.,.
COc1ccc(CCC(=O)NCCS(=O)(=O)N2CCN(c3ccc(F)cc3)CC2)cc1,4,-5,2,-4,6,-3,.,.
Oc1ccc(N=Cc2ccc(O)c(O)c2)cc1,25,-17,-1,1,3,.,.,.
COc1cc(NC(=O)CSc2nc(C3CC3)nc3ccccc23)cc(OC)c1,54*,10,0,7,-11,-9,-19,.
Cc1cc(C)c2oc(-c3ccc(Cl)c(NC(=O)c4ccc(C#N)cc4F)c3)nc2c1,69*,-11,33,19,7,-8,-12,.
O=C(Nc1ccccc1)c1ccc2c(c1)CCN2S(=O)(=O)c1ccccc1,1,16,1,-3,13,4,.,.
O=C(CSCC(=O)Nc1ccccc1)N/N=C/c1c(O)ccc2ccccc12,79*,14,-4,-2,58,-11,72*,28
CCc1ccc2nc(Nc3nc(COC)cc(=O)[nH]3)nc(C)c2c1,12,15,0,8,.,.,.,.
CC(=O)C1=C(O)CC(c2ccccc2)CC1=NCCc1c(C)[nH]c2ccc(C)cc12 (stereo not drawn),-13,16,-1,-4,13,4,.,.
COc1ccc(-c2c[n+](CC(=O)c3ccccc3)c3n2CCCCC3)cc1,21,28,1,-2,13,12,.,.
SMILES,Mdm2-MdmX inh,T cruzi repl,UPR CHOP act,UPR XBP1 act,CSC inhib,Beta apoptosis,Mdm2-MdmX conf,Full FLuc ctr
CCCCn1c(-c2nonc2N)nc2ccccc21,61*,0,2,-1,30,-6,45*,50*
CCC(C)(C)C(=O)Nc1cccc(Cl)c1C,1,-7,1,2,-8,-1,.,.
Cc1nc2c(C)cccc2cc1C(=O)N/N=C/c1ccc(N(C)C)cc1,50*,-19,-1,-1,64,-6,49*,57*
COc1ccc(NC(=O)c2cncn2-c2ccccc2)cc1,0,-4,2,-3,-11,-4,.,.
Cn1c(=O)n(C)c2cc(NS(=O)(=O)c3ccccc3)ccc21,51*,-11,2,-2,-7,-8,19,.
COc1cc(N)c(Cl)cc1C(=O)OCC(=O)NC(=O)NCc1ccco1,0,.,0,-2,3,-5,.,.
COc1ccc(CCNC(=O)CCn2c(=O)c3cccn3c3cccnc32)cc1OC,7,-2,1,-2,-7,2,.,.
COCCn1c(SCC(=O)Nc2cccc(F)c2)nc2c([nH]c3ccccc32)c1=O,88*,-22,1,0,3,23,66*,47*
CSc1nc(Sc2ccccc2Cl)c2ccccc2n1,53*,-1,0,-8,.,-9,46*,55*
COCCn1c(SCC(=O)Nc2cc(C)on2)nc2cc(Cl)ccc2c1=O,64*,.,2,1,.,2,6,.
